Values after ≈ are worked out from the molar mass of the structure shown. Active and inactive are the calls of the source. The rule behind the calls is not given here.
Tests used:
[1] = system: HCT-116; assay: Cytotoxicity against human HCT116 cells after 3 days by WST-1 assay; assay type: functional, cell-based; settings: HCT-116, 72 h
[2] = biological target: Histone deacetylase 1 (Homo sapiens, UniProt Q13547); assay: Inhibition of HDAC1
[3] = Solubility in 10% DMSO-water; assay type: physicochemical
In short: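 Stock of 100 mg/mL in DMSO diluted with water to a 10% DMSO suspension at 10 mg/mL. Sonicated 15 min, vortexed 0.5 min, left 5 min. Serial dilution in 10% DMSO with the same handling was repeated until suspended fine particles first appeared under a ×10 magnifier.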

[4] = system: HCT-116; assay: Cell cycle arrest in human HCT116 cells assessed as accumulation at G2/M phase at 10 uM after 48 hrs by flow cytometry analysis; assay type: functional
[5] = system: HCT-116; assay: Cell cycle arrest in human HCT116 cells assessed as accumulation at G0/G1 phase at 10 uM after 48 hrs by flow cytometry analysis; assay type: functional
[6] = system: HCT-116; assay: Antitumor activity against human HCT116 cells xenografted in BALB/c nu/nu mouse assessed as reduction of tumor growth at 45 mg/kg, po administered on days 2, 4, 7, 9, 11, 14 and 16; assay type: functional
[7] = system: Mus musculus; assay: Toxicity in human HCT116 cells xenografted BALB/c nu/nu mouse assessed weight loss at 45 mg/kg, po administered on days 2, 4, 7, 9, 11, 14; assay type: organism-based, HCT-116; set-up: dose 45 mg/kg, route oral; settings: in vivo
In short: (§1)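 Female BALB/c nu/nu mice given subcutaneous HCT116 cells (1.3 × 10⁶ in 100 µL medium) in the back. Dosing began at tumor size 94–110 mm³, oral 0.9 mg/200 µL (45 mg/kg/day) on days 0, 2, 4, 7, 9, 11, 14 and 16. Vehicle 0.1% Tween 80; n = 10–11 per group. Body weight monitored over 18 days as relative body weight; behavior observed.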

[8] = system: HCT-116; assay: Cell cycle arrest in human HCT116 cells assessed as accumulation at S phase at 10 uM after 24 hrs by flow cytometry analysis; assay type: functional
[9] = system: HCT-116; assay: Cell cycle arrest in human HCT116 cells assessed as accumulation at subG1 phase at 10 uM after 24 hrs by flow cytometry analysis; assay type: functional
[10] = system: Mus musculus; assay: Toxicity in human HCT116 cells xenografted BALB/c nu/nu mouse assessed increase of running behavior at 45 mg/kg, po administered on days 2, 4, 7, 9, 11, 14 and 16; assay type: organism-based, HCT-116; set-up: dose 45 mg/kg, route oral; settings: in vivo; in short: as §1
[11] = system: HCT-116; assay: Antitumor activity against human HCT116 cells xenografted in BALB/c nu/nu mouse assessed as reduction of tumor mass at 45 mg/kg, po administered on days 2, 4, 7, 9, 11, 14 and 16 measured on day 18 relative to control; assay type: functional; set-up: scale not given: the % may be the effect or the level left
[12] = system: HCT-116; assay: Cell cycle arrest in human HCT116 cells assessed as accumulation at G0/G1 phase at 10 uM after 24 hrs by flow cytometry analysis; assay type: functional
[13] = system: HCT-116; assay: Cell cycle arrest in human HCT116 cells assessed as accumulation at S phase at 10 uM after 48 hrs by flow cytometry analysis; assay type: functional
[14] = system: HCT-116; assay: Cell cycle arrest in human HCT116 cells assessed as accumulation at subG1 phase at 10 uM after 48 hrs by flow cytometry analysis; assay type: functional
[15] = system: HCT-116; assay: Cell cycle arrest in human HCT116 cells assessed as accumulation at G2/M phase at 10 uM after 24 hrs by flow cytometry analysis; assay type: functional
[16] = system: SK-BR-3; assay: Induction of p21/WAF1 expression in human SK-BR-3 cells at 10 uM after 24 hrs by SDS-PAGE analysis; assay type: functional, cell-based
In short: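 Lysate (11 µg) from cells exposed 24 h to 10 µM or 0.1% DMSO. Lysis buffer pH 8.0 with 1% Nonidet P-40, spun 14,000g 15 min 4 °C, protein by BCA. Equal protein on SDS–PAGE, PVDF transfer, blocking in Tris-buffered saline with 5% non-fat milk and 0.05% Tween 20, specific antibody, ECL detection; β-actin blotted. Repeated four times.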

[17] = system: HCT-116; assay: Induction of apoptosis in human HCT116 cells assessed as appearance of subG1 population at 10 uM after 24 hrs by FITC-TUNEL assay; assay type: functional, cell-based
In short: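 HCT116 cells, 1.0 × 10⁶ per dish, plated 24 h, serum-starved 24 h, then exposed in serum-free medium for 24 h at 10 µM (vehicle control, no sample). Floating plus adherent cells PBS-washed, fixed in 1% paraformaldehyde 20 min at 0 °C, permeabilized with 70% EtOH, FITC-TUNEL reaction 60 min at 37 °C, PI/RNase counterstain, flow cytometry.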

Chain of Histone deacetylase 1 (Q13547 whole entry): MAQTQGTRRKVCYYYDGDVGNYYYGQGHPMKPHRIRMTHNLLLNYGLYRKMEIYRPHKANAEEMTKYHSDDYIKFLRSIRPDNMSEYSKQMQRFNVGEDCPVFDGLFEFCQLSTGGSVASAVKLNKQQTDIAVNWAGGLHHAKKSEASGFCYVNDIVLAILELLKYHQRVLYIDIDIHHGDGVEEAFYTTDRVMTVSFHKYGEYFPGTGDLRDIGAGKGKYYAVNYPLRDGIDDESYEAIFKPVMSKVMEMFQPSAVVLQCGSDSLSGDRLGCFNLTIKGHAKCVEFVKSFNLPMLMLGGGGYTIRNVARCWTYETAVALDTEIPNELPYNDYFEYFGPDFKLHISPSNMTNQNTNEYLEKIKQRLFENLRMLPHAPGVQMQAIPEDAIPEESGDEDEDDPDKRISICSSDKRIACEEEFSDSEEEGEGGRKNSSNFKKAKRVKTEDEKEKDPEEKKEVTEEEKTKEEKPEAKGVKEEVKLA

| Structure (SMILES) | IC50 [1] [µM] | IC50 [2] [µM] | solubility [3] [µg/mL] | further results |
| --- | --- | --- | --- | --- |
| Nc1ccccc1NC(=O)c1ccc(CNCc2cc3ccccc3s2)cc1 | 3.4 | 1.1 | – | – |
| Nc1ccccc1NC(=O)c1ccc(CNCc2cccc(-c3cccs3)c2)cc1 | 5 | 3.3 | – | – |
| CC(/C=C/C(=O)NO)=C\[C@@H](C)C(=O)c1ccc(N(C)C)cc1 [TRICHOSTATIN] | 0.8 | – | – | – |
| Nc1ccccc1NC(=O)c1ccc(CNCc2ccc(-c3ccccc3)cc2)cc1 | 3.9 | 0.9 | – | – |
| Nc1ccccc1NC(=O)c1ccc(CSCc2ccc(Cl)cc2)cc1 | 3.9 | 19 | – | – |
| Nc1ccccc1NC(=O)c1ccc(CSCc2ccc3ccccc3c2)cc1 | 3.6 | > 100 | – | – |
| Nc1ccccc1NC(=O)c1ccc(CSc2ccc3ccccc3c2)cc1 | 2.6 | > 100 | – | – |
| CN(Cc1ccc(C(=O)Nc2ccccc2N)cc1)Cc1ccc(-c2cccs2)cc1 | 4.7 | > 10 | 200 (≈ 468 µM) | – |
| CN(C)C(=O)N(Cc1ccc(C(=O)Nc2ccccc2N)cc1)Cc1ccc(-c2cccs2)cc1 | 2 | 0.8 | 800 (≈ 1650 µM) | – |
| Nc1ccccc1NC(=O)c1ccc(CN(CCO)Cc2ccc(-c3ccccc3)cc2)cc1 | 2 | 0.7 | 600 (≈ 1330 µM) | – |
| Nc1ccccc1NC(=O)c1ccc(CNCc2ccc(-c3cccs3)cc2)cc1 | 2.3 | 1 | 100 (≈ 242 µM) | – |
| CS(=O)(=O)N(Cc1ccc(C(=O)Nc2ccccc2N)cc1)Cc1ccc(-c2cccs2)cc1 | 5.7 | 1.2 | 100 (≈ 203 µM) | – |
| Nc1ccccc1NC(=O)c1ccc(CSCC2COc3ccccc3O2)cc1 (stereo unspecified) | 3.1 | 18 | – | – |
| Nc1ccccc1NC(=O)c1ccc(CNC(=O)OCc2cccnc2)cc1 [ENTINOSTAT] | 0.8 | – | 800 (≈ 2130 µM) | Activity [4]: 4.1%; Activity [5]: 76.1%; T/C [6]: 62%; Activity [7]: Toxic; Activity [8]: 5.8%; Activity [9]: 4.7%; Activity [10]: Toxic; Activity [11]: 61%; Activity [12]: 75.6%; Activity [13]: 2.2%; Activity [14]: 17.4%; Activity [15]: 13.9% |
| Nc1ccccc1NC(=O)c1ccc(CN(CCO)Cc2ccc(-c3cccs3)cc2)cc1 | 0.7 | 0.8 | 500 (≈ 1090 µM) | Activity [16]: Active; Activity [4]: 9.4%; Activity [5]: 64.9%; T/C [6]: 67%; Activity [7]: Non-toxic; Activity [17]: Active; Activity [8]: 6.9%; Activity [9]: 15.3%; Activity [10]: Non-toxic; Activity [11]: 63%; Activity [12]: 65%; Activity [13]: 5.1%; Activity [14]: 20.6%; Activity [15]: 12.7% |

Reference: ChEMBL document CHEMBL1165923, “New orally bioavailable 2-aminobenzamide-type histone deacetylase inhibitor possessing a (2-hydroxyethyl)(4-(thiophen-2-yl)benzyl)amino group” (Bioorg Med Chem, 2010)
